Measurements as given in ChEMBL document CHEMBL1122273, “5-sulfamoylorthanilic acids, a sulfonamide series with salidiuretic activity” (J Med Chem, 1983).

Organism: Rattus norvegicus
Experiment: Saluretic activity in the rat measured as concentration of Na+ in urine
Format: functional
How it was run: (§1)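 Rats deprived of food 24 h, water ad libitum, dosed 50 mg/kg by stomach tube as suspension in 2% starch, no extra water load. Groups of three in diuresis funnels; urine over first 5 h collected. Na⁺ and K⁺ by flame photometry, Cl⁻ argentometrically; expressed as mequiv/kg.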
CC(C)(C)S(=O)(=O)c1cc(NCc2ccco2)c(S(=O)(=O)[O-])cc1S(N)(=O)=O.[K+] gave a Saluretic activity of 3.3 m equiv 5hr-1 kg-1. For NS(=O)(=O)c1cc(S(=O)(=O)[O-])c(NCc2ccco2)cc1Oc1ccc(Cl)cc1.[K+], the Saluretic activity was 5.1 m equiv 5hr-1 kg-1. Work on NS(=O)(=O)c1cc(S(=O)(=O)[O-])c(NCc2ccco2)cc1Nc1ccccc1Cl.[Na+] yielded a Saluretic activity of 0.3 m equiv 5hr-1 kg-1. NS(=O)(=O)c1cc(S(=O)(=O)[O-])c(NCC2CCCO2)cc1Cl.[Na+] (configuration not stated) gave a Saluretic activity of 0.4 m equiv 5hr-1 kg-1. In the case of NS(=O)(=O)c1cc(S(=O)(=O)[O-])c(NCc2ccc3c(c2)OCO3)cc1Cl.[Na+], the Saluretic activity was 0.4 m equiv 5hr-1 kg-1. Molecule N.NS(=O)(=O)c1cc(S(=O)(=O)O)c(NCc2ccco2)cc1Oc1ccccc1 has a Saluretic activity of 6.6 m equiv 5hr-1 kg-1. NC(CO)(CO)CO.NS(=O)(=O)c1cc(S(=O)(=O)O)c(NCc2ccco2)cc1Oc1ccccc1 was tested, and the Saluretic activity was 5.8 m equiv 5hr-1 kg-1. CN(c1ccc(Cl)cc1)c1cc(NCc2ccco2)c(S(=O)(=O)[O-])cc1S(N)(=O)=O.[Na+] gave a Saluretic activity of 0.7 m equiv 5hr-1 kg-1. With CN(c1ccccc1)c1cc(NCc2ccco2)c(S(=O)(=O)[O-])cc1S(=O)(=O)N(C)C.[K+] the Saluretic activity was 1 m equiv 5hr-1 kg-1. For CN(c1ccccc1)c1cc(NCc2ccco2)c(S(=O)(=O)[O-])cc1S(N)(=O)=O.[K+], the Saluretic activity was 6.3 m equiv 5hr-1 kg-1. Molecule NS(=O)(=O)c1cc(S(=O)(=O)[O-])c(S(=O)(=O)C2CCCCC2)cc1NCc1ccco1.[Na+] has a Saluretic activity of 0.4 m equiv 5hr-1 kg-1. For NS(=O)(=O)c1cc(S(=O)(=O)[O-])c(NCc2ccco2)cc1Nc1ccc(Cl)cc1.[Na+], the Saluretic activity was 0.4 m equiv 5hr-1 kg-1. Work on CN(c1ccccc1)c1cc(NCc2ccco2)c(S(=O)(=O)O)cc1S(N)(=O)=O.N yielded a Saluretic activity of 6.8 m equiv 5hr-1 kg-1. CN(c1cc(NCc2ccco2)c(S(=O)(=O)[O-])cc1S(N)(=O)=O)C1CCCCC1.[K+] showed a Saluretic activity of 0.4 m equiv 5hr-1 kg-1. CC(C)CS(=O)(=O)c1cc(NCc2ccco2)c(S(=O)(=O)[O-])cc1S(N)(=O)=O.[Na+] was tested, and the Saluretic activity was 7.6 m equiv 5hr-1 kg-1. In the case of CN(Cc1ccco1)c1cc(Oc2ccccc2)c(S(N)(=O)=O)cc1S(=O)(=O)[O-].[K+], the Saluretic activity was 0.3 m equiv 5hr-1 kg-1. With Cc1cccc(Nc2cc(NCc3ccco3)c(S(=O)(=O)[O-])cc2S(N)(=O)=O)c1.[Na+] the Saluretic activity was 0.6 m equiv 5hr-1 kg-1. CN(Cc1ccco1)c1cc(Cl)c(S(N)(=O)=O)cc1S(=O)(=O)[O-].[Na+] was tested, and the Saluretic activity was 0.8 m equiv 5hr-1 kg-1.

Organism: Rattus norvegicus
Experiment: Saluretic activity in the rat measured as concentration of K+ in urine
Format: functional
How it was run: as §1
For CC(C)(C)S(=O)(=O)c1cc(NCc2ccco2)c(S(=O)(=O)[O-])cc1S(N)(=O)=O.[K+], the Saluretic activity was 1.8 m equiv 5hr-1 kg-1. Molecule NS(=O)(=O)c1cc(S(=O)(=O)[O-])c(NCc2ccco2)cc1Oc1ccc(Cl)cc1.[K+] has a Saluretic activity of 2 m equiv 5hr-1 kg-1. Work on NS(=O)(=O)c1cc(S(=O)(=O)[O-])c(NCc2ccco2)cc1Nc1ccccc1Cl.[Na+] yielded a Saluretic activity of 0.8 m equiv 5hr-1 kg-1. In the case of NS(=O)(=O)c1cc(S(=O)(=O)[O-])c(NCC2CCCO2)cc1Cl.[Na+] (configuration not stated), the Saluretic activity was 0.4 m equiv 5hr-1 kg-1. With NS(=O)(=O)c1cc(S(=O)(=O)[O-])c(NCc2ccc3c(c2)OCO3)cc1Cl.[Na+] the Saluretic activity was 0.3 m equiv 5hr-1 kg-1. Molecule N.NS(=O)(=O)c1cc(S(=O)(=O)O)c(NCc2ccco2)cc1Oc1ccccc1 has a Saluretic activity of 2.4 m equiv 5hr-1 kg-1. NC(CO)(CO)CO.NS(=O)(=O)c1cc(S(=O)(=O)O)c(NCc2ccco2)cc1Oc1ccccc1 was tested, and the Saluretic activity was 2.2 m equiv 5hr-1 kg-1. Molecule CN(c1ccc(Cl)cc1)c1cc(NCc2ccco2)c(S(=O)(=O)[O-])cc1S(N)(=O)=O.[Na+] has a Saluretic activity of 1.1 m equiv 5hr-1 kg-1. In the case of CN(c1ccccc1)c1cc(NCc2ccco2)c(S(=O)(=O)[O-])cc1S(=O)(=O)N(C)C.[K+], the Saluretic activity was 1.2 m equiv 5hr-1 kg-1. In the case of CN(c1ccccc1)c1cc(NCc2ccco2)c(S(=O)(=O)[O-])cc1S(N)(=O)=O.[K+], the Saluretic activity was 1.7 m equiv 5hr-1 kg-1. NS(=O)(=O)c1cc(S(=O)(=O)[O-])c(S(=O)(=O)C2CCCCC2)cc1NCc1ccco1.[Na+] was tested, and the Saluretic activity was 1.1 m equiv 5hr-1 kg-1. In the case of NS(=O)(=O)c1cc(S(=O)(=O)[O-])c(NCc2ccco2)cc1Nc1ccc(Cl)cc1.[Na+], the Saluretic activity was 0.4 m equiv 5hr-1 kg-1. Work on CN(c1ccccc1)c1cc(NCc2ccco2)c(S(=O)(=O)O)cc1S(N)(=O)=O.N yielded a Saluretic activity of 2.1 m equiv 5hr-1 kg-1. With CN(c1cc(NCc2ccco2)c(S(=O)(=O)[O-])cc1S(N)(=O)=O)C1CCCCC1.[K+] the Saluretic activity was 1 m equiv 5hr-1 kg-1. CC(C)CS(=O)(=O)c1cc(NCc2ccco2)c(S(=O)(=O)[O-])cc1S(N)(=O)=O.[Na+] showed a Saluretic activity of 2.5 m equiv 5hr-1 kg-1. CN(Cc1ccco1)c1cc(Oc2ccccc2)c(S(N)(=O)=O)cc1S(=O)(=O)[O-].[K+] was tested, and the Saluretic activity was 1.5 m equiv 5hr-1 kg-1. For Cc1cccc(Nc2cc(NCc3ccco3)c(S(=O)(=O)[O-])cc2S(N)(=O)=O)c1.[Na+], the Saluretic activity was 1.5 m equiv 5hr-1 kg-1. In the case of CN(Cc1ccco1)c1cc(Cl)c(S(N)(=O)=O)cc1S(=O)(=O)[O-].[Na+], the Saluretic activity was 0.5 m equiv 5hr-1 kg-1.

Organism: Rattus norvegicus
Experiment: Diuretic activity in the rats, determined by a modified Lipschitz test
Format: functional, Urine
How it was run: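 Modified Lipschitz test: rats deprived of water 24 h, grouped in threes of similar weight in diuresis funnels. Oral dose of 50 mg/kg, suspended in 2% starch solution, by stomach tube.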
For CC(C)(C)S(=O)(=O)c1cc(NCc2ccco2)c(S(=O)(=O)[O-])cc1S(N)(=O)=O.[K+], the Diuretic activity was 2.5 mL/kg. In the case of NS(=O)(=O)c1cc(S(=O)(=O)[O-])c(NCc2ccco2)cc1Oc1ccc(Cl)cc1.[K+], the Diuretic activity was 2.2 mL/kg. For NS(=O)(=O)c1cc(S(=O)(=O)[O-])c(NCc2ccco2)cc1Nc1ccccc1Cl.[Na+], the Diuretic activity was 1.1 mL/kg. With NS(=O)(=O)c1cc(S(=O)(=O)[O-])c(NCC2CCCO2)cc1Cl.[Na+] (configuration not stated) the Diuretic activity was 0.4 mL/kg. NS(=O)(=O)c1cc(S(=O)(=O)[O-])c(NCc2ccc3c(c2)OCO3)cc1Cl.[Na+] gave a Diuretic activity of 0.4 mL/kg. In the case of N.NS(=O)(=O)c1cc(S(=O)(=O)O)c(NCc2ccco2)cc1Oc1ccccc1, the Diuretic activity was 4.2 mL/kg. NC(CO)(CO)CO.NS(=O)(=O)c1cc(S(=O)(=O)O)c(NCc2ccco2)cc1Oc1ccccc1 gave a Diuretic activity of 4.1 mL/kg. CN(c1ccc(Cl)cc1)c1cc(NCc2ccco2)c(S(=O)(=O)[O-])cc1S(N)(=O)=O.[Na+] was tested, and the Diuretic activity was 1.2 mL/kg. CN(c1ccccc1)c1cc(NCc2ccco2)c(S(=O)(=O)[O-])cc1S(=O)(=O)N(C)C.[K+] showed a Diuretic activity of 1.6 mL/kg. CN(c1ccccc1)c1cc(NCc2ccco2)c(S(=O)(=O)[O-])cc1S(N)(=O)=O.[K+] was tested, and the Diuretic activity was 3.1 mL/kg. NS(=O)(=O)c1cc(S(=O)(=O)[O-])c(S(=O)(=O)C2CCCCC2)cc1NCc1ccco1.[Na+] was tested, and the Diuretic activity was 0.8 mL/kg. Molecule NS(=O)(=O)c1cc(S(=O)(=O)[O-])c(NCc2ccco2)cc1Nc1ccc(Cl)cc1.[Na+] has a Diuretic activity of 0.4 mL/kg. CN(c1ccccc1)c1cc(NCc2ccco2)c(S(=O)(=O)O)cc1S(N)(=O)=O.N gave a Diuretic activity of 4.8 mL/kg. With CN(c1cc(NCc2ccco2)c(S(=O)(=O)[O-])cc1S(N)(=O)=O)C1CCCCC1.[K+] the Diuretic activity was 0.8 mL/kg. CC(C)CS(=O)(=O)c1cc(NCc2ccco2)c(S(=O)(=O)[O-])cc1S(N)(=O)=O.[Na+] gave a Diuretic activity of 2.8 mL/kg. CN(Cc1ccco1)c1cc(Oc2ccccc2)c(S(N)(=O)=O)cc1S(=O)(=O)[O-].[K+] was tested, and the Diuretic activity was 1.3 mL/kg. Cc1cccc(Nc2cc(NCc3ccco3)c(S(=O)(=O)[O-])cc2S(N)(=O)=O)c1.[Na+] was tested, and the Diuretic activity was 0.8 mL/kg. Molecule CN(Cc1ccco1)c1cc(Cl)c(S(N)(=O)=O)cc1S(=O)(=O)[O-].[Na+] has a Diuretic activity of 0.8 mL/kg.

Organism: Rattus norvegicus
Experiment: Saluretic activity in the rat measured as concentration of chloride in urine
Format: functional
How it was run: as §1
CC(C)(C)S(=O)(=O)c1cc(NCc2ccco2)c(S(=O)(=O)[O-])cc1S(N)(=O)=O.[K+] was tested, and the Saluretic activity was 4.3 m equiv 5hr-1 kg-1. Work on NS(=O)(=O)c1cc(S(=O)(=O)[O-])c(NCc2ccco2)cc1Oc1ccc(Cl)cc1.[K+] yielded a Saluretic activity of 6.4 m equiv 5hr-1 kg-1. With NS(=O)(=O)c1cc(S(=O)(=O)[O-])c(NCc2ccco2)cc1Nc1ccccc1Cl.[Na+] the Saluretic activity was 0.6 m equiv 5hr-1 kg-1. With NS(=O)(=O)c1cc(S(=O)(=O)[O-])c(NCC2CCCO2)cc1Cl.[Na+] (configuration not stated) the Saluretic activity was 0.5 m equiv 5hr-1 kg-1. For NS(=O)(=O)c1cc(S(=O)(=O)[O-])c(NCc2ccc3c(c2)OCO3)cc1Cl.[Na+], the Saluretic activity was 0.3 m equiv 5hr-1 kg-1. In the case of N.NS(=O)(=O)c1cc(S(=O)(=O)O)c(NCc2ccco2)cc1Oc1ccccc1, the Saluretic activity was 8.7 m equiv 5hr-1 kg-1. Work on NC(CO)(CO)CO.NS(=O)(=O)c1cc(S(=O)(=O)O)c(NCc2ccco2)cc1Oc1ccccc1 yielded a Saluretic activity of 7.8 m equiv 5hr-1 kg-1. In the case of CN(c1ccc(Cl)cc1)c1cc(NCc2ccco2)c(S(=O)(=O)[O-])cc1S(N)(=O)=O.[Na+], the Saluretic activity was 0.7 m equiv 5hr-1 kg-1. With CN(c1ccccc1)c1cc(NCc2ccco2)c(S(=O)(=O)[O-])cc1S(=O)(=O)N(C)C.[K+] the Saluretic activity was 1.5 m equiv 5hr-1 kg-1. With CN(c1ccccc1)c1cc(NCc2ccco2)c(S(=O)(=O)[O-])cc1S(N)(=O)=O.[K+] the Saluretic activity was 7.4 m equiv 5hr-1 kg-1. With NS(=O)(=O)c1cc(S(=O)(=O)[O-])c(S(=O)(=O)C2CCCCC2)cc1NCc1ccco1.[Na+] the Saluretic activity was 1 m equiv 5hr-1 kg-1. NS(=O)(=O)c1cc(S(=O)(=O)[O-])c(NCc2ccco2)cc1Nc1ccc(Cl)cc1.[Na+] showed a Saluretic activity of 0.5 m equiv 5hr-1 kg-1. Molecule CN(c1ccccc1)c1cc(NCc2ccco2)c(S(=O)(=O)O)cc1S(N)(=O)=O.N has a Saluretic activity of 8.3 m equiv 5hr-1 kg-1. In the case of CN(c1cc(NCc2ccco2)c(S(=O)(=O)[O-])cc1S(N)(=O)=O)C1CCCCC1.[K+], the Saluretic activity was 0.6 m equiv 5hr-1 kg-1. CC(C)CS(=O)(=O)c1cc(NCc2ccco2)c(S(=O)(=O)[O-])cc1S(N)(=O)=O.[Na+] showed a Saluretic activity of 8.1 m equiv 5hr-1 kg-1. Molecule CN(Cc1ccco1)c1cc(Oc2ccccc2)c(S(N)(=O)=O)cc1S(=O)(=O)[O-].[K+] has a Saluretic activity of 1.7 m equiv 5hr-1 kg-1. Cc1cccc(Nc2cc(NCc3ccco3)c(S(=O)(=O)[O-])cc2S(N)(=O)=O)c1.[Na+] was tested, and the Saluretic activity was 0.9 m equiv 5hr-1 kg-1. In the case of CN(Cc1ccco1)c1cc(Cl)c(S(N)(=O)=O)cc1S(=O)(=O)[O-].[Na+], the Saluretic activity was 0.8 m equiv 5hr-1 kg-1.
